Experimental data taken from ChEMBL document CHEMBL4033712, “Synthesis and biological evaluation of new C-12(α/β)-(N-) sulfamoyl-phenylamino-14-deoxy-andrographolide derivatives as potent anti-cancer agents” (Bioorg Med Chem Lett, 2017).

How the values were obtained:
Type in all cases: functional
UO-31 = assay: Growth inhibition of human UO31 cells incubated for 48 hrs by sulforhodamine B assay; settings: UO-31, 48 h
Summary of the method: (§1)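 NCI 60 human tumour cell line panel, five-dose study at 0.01, 0.1, 1, 10 and 100 µM, 48 h incubation. Sulforhodamine B protein-binding dye end point. GI50 (50% decrease in net cell growth), TGI (total growth inhibition) and LC50 (net 50% loss of initial cells) read from log concentration versus % growth inhibition curves.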

MOLT-4 = assay: Growth inhibition of human MOLT4 cells incubated for 48 hrs by sulforhodamine B assay; settings: MOLT-4, 48 h
Summary of the method: (§2)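 NCI-60 five-dose screen at 0.01, 0.1, 1, 10 and 100 µM, 48 h incubation, sulforhodamine B end point. GI50 (50% decrease in net growth), TGI (total growth inhibition) and LC50 (net 50% loss of initial cells) taken from log concentration versus % growth inhibition curves.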

OVCAR-4 = assay: Growth inhibition of human OVCAR4 cells incubated for 48 hrs by sulforhodamine B assay; settings: OVCAR-4, 48 h; summary of the method: as §2
HOP-62 = assay: Growth inhibition of human HOP62 cells incubated for 48 hrs by sulforhodamine B assay; settings: HOP-62, 48 h; summary of the method: as §2
HOP-92 [1] = assay: Growth inhibition of human HOP92 cells incubated for 48 hrs by sulforhodamine B assay; settings: HOP-92, 48 h; summary of the method: as §2
NCI-H322M = assay: Growth inhibition of human NCI-H322M cells incubated for 48 hrs by sulforhodamine B assay; summary of the method: as §2
A549 = assay: Growth inhibition of human A549/ATCC cells incubated for 48 hrs by sulforhodamine B assay; settings: A549, 48 h; summary of the method: as §2
OVCAR-3 = assay: Growth inhibition of human OVCAR3 cells incubated for 48 hrs by sulforhodamine B assay; settings: OVCAR-3, 48 h; summary of the method: as §2
TK-10 = assay: Growth inhibition of human TK10 cells incubated for 48 hrs by sulforhodamine B assay; settings: TK-10, 48 h; summary of the method: as §1
SF-268 = assay: Growth inhibition of human SF268 cells incubated for 48 hrs by sulforhodamine B assay; settings: SF-268, 48 h; summary of the method: as §1
COLO 205 = assay: Growth inhibition of human COLO205 cells incubated for 48 hrs by sulforhodamine B assay; settings: COLO 205, 48 h; summary of the method: as §2
HT-29 = assay: Growth inhibition of human HT-29 cells incubated for 48 hrs by sulforhodamine B assay; settings: HT-29, 48 h; summary of the method: as §2
NCI-H522 = assay: Growth inhibition of human NCI-H522 cells incubated for 48 hrs by sulforhodamine B assay; settings: NCI-H522, 48 h; summary of the method: as §2
OVCAR-5 = assay: Growth inhibition of human OVCAR5 cells incubated for 48 hrs by sulforhodamine B assay; settings: OVCAR-5, 48 h; summary of the method: as §2
786-0 = assay: Growth inhibition of human 786-0 cells incubated for 48 hrs by sulforhodamine B assay; settings: 786-0, 48 h; summary of the method: as §2
NCI-H226 = assay: Growth inhibition of human NCI-H226 cells incubated for 48 hrs by sulforhodamine B assay; settings: NCI-H226, 48 h; summary of the method: as §2
NCI-H23 = assay: Growth inhibition of human NCI-H23 cells incubated for 48 hrs by sulforhodamine B assay; settings: NCI-H23, 48 h; summary of the method: as §2
MDA-MB-468 = assay: Growth inhibition of human MDA-MB-468 cells incubated for 48 hrs by sulforhodamine B assay; settings: MDA-MB-468, 48 h; summary of the method: as §2
NCI/ADR-RES = assay: Growth inhibition of human NCI/ADR-RES cells incubated for 48 hrs by sulforhodamine B assay; summary of the method: as §2
IGROV-1 = assay: Growth inhibition of human IGROV1 cells incubated for 48 hrs by sulforhodamine B assay; settings: IGROV-1, 48 h; summary of the method: as §2
SK-OV-3 = assay: Growth inhibition of human SKOV3 cells incubated for 48 hrs by sulforhodamine B assay; settings: SK-OV-3, 48 h; summary of the method: as §1
SK-MEL-28 = assay: Growth inhibition of human SK-MEL-28 cells incubated for 48 hrs by sulforhodamine B assay; settings: SK-MEL-28, 48 h; summary of the method: as §1
SNB-19 = assay: Anticancer activity against human SNB19 cells assessed as cell growth at 10 uM after 48 hrs by sulforhodamine B assay relative to control; settings: SNB-19, 48 h, read-out: Activity
Summary of the method: (§3)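 Single-dose NCI-60 panel screen: compound added at 10 µM and the culture incubated 48 h. The end point was read by protein staining with sulforhodamine B. The value is percent growth of treated cells relative to untreated control cells, reported as a mean graph across the panel.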

UACC-257 = assay: Growth inhibition of human UACC257 cells incubated for 48 hrs by sulforhodamine B assay; settings: UACC-257, 48 h; summary of the method: as §1
NCI-H460 = assay: Growth inhibition of human NCI-H460 cells incubated for 48 hrs by sulforhodamine B assay; settings: NCI-H460, 48 h; summary of the method: as §2
HOP-92 [2] = assay: Anticancer activity against human HOP92 cells assessed as cell growth at 10 uM after 48 hrs by sulforhodamine B assay relative to control; settings: HOP-92, 48 h, read-out: Activity; summary of the method: as §3
U-251 = assay: Growth inhibition of human U251 cells incubated for 48 hrs by sulforhodamine B assay; settings: U-251, 48 h; summary of the method: as §1
Hs-578T = assay: Growth inhibition of human Hs 578T cells incubated for 48 hrs by sulforhodamine B assay; summary of the method: as §2
[3] = read-out: LC50 (the source's name)

C=C1CC[C@@H]2[C@](C)(COC(C)=O)[C@H](OC(C)=O)CC[C@@]2(C)[C@H]1CC(Nc1ccc(S(=O)(=O)Nc2ccc(Cl)nn2)cc1)C1=CCOC1=O (stereo partly drawn)
GI50 (UO-31): 1.45 µM
LC50 (concentration giving net 50% loss of initial cells) (UO-31): 5.73 µM
TGI (UO-31): 2.88 µM
GI50 (MOLT-4): 1.96 µM
TGI (MOLT-4): > 100 µM
CC50 (MOLT-4; [3]): > 100 µM
GI50 (OVCAR-4): 1.47 µM
LC50 (OVCAR-4): 6.82 µM
TGI (OVCAR-4): 3.17 µM
GI50 (HOP-62): 1.46 µM
TGI (HOP-62): 2.99 µM
CC50 (HOP-62; [3]): 6.12 µM
GI50 (HOP-92 [1]): 2.7 µM
TGI (HOP-92 [1]): 7.89 µM
CC50 (HOP-92 [1]; [3]): 27.5 µM
GI50 (NCI-H322M): 2.97 µM
TGI (NCI-H322M): 11.6 µM
CC50 (NCI-H322M; [3]): 36.1 µM
GI50 (A549): 2.96 µM
TGI (A549): 10.7 µM
CC50 (A549; [3]): 40.9 µM
GI50 (OVCAR-3): 1.22 µM
TGI (OVCAR-3): 2.51 µM
CC50 (OVCAR-3; [3]): 5.18 µM
GI50 (TK-10): 2.13 µM
TGI (TK-10): 4.19 µM
CC50 (TK-10; [3]): 8.25 µM
GI50 (SF-268): 1.8 µM
TGI (SF-268): 3.67 µM
CC50 (SF-268; [3]): 7.51 µM
GI50 (COLO 205): 1.46 µM
TGI (COLO 205): 3.16 µM
CC50 (COLO 205; [3]): 6.86 µM
GI50 (HT-29): 1.18 µM
TGI (HT-29): 2.68 µM
GI50 (NCI-H522): 0.75 µM
TGI (NCI-H522): 2.1 µM
CC50 (NCI-H522; [3]): 4.82 µM
GI50 (OVCAR-5): 2.01 µM
LC50 (concentration causing net 50% loss of initial cells) (OVCAR-5): 8.63 µM
TGI (OVCAR-5): 4.16 µM
GI50 (786-0): 1.69 µM
LC50 (concentration giving net 50% loss of initial cells) (786-0): 5.83 µM
TGI (786-0): 3.14 µM
GI50 (NCI-H226): 1.67 µM
TGI (NCI-H226): 3.3 µM
GI50 (NCI-H23): 2.06 µM
TGI (NCI-H23): 5.35 µM
CC50 (NCI-H23; [3]): 43.2 µM
GI50 (MDA-MB-468): 1.32 µM
TGI (MDA-MB-468): 3.37 µM
CC50 (MDA-MB-468; [3]): 8.62 µM
GI50 (NCI/ADR-RES): 1.87 µM
LC50 (concentration giving net 50% loss of initial cells) (NCI/ADR-RES): > 100 µM
TGI (NCI/ADR-RES): 6.2 µM
GI50 (IGROV-1): 2.08 µM
TGI (IGROV-1): 5 µM
CC50 (IGROV-1; [3]): 18.3 µM
GI50 (SK-OV-3): 4.05 µM
TGI (SK-OV-3): 12.3 µM
CC50 (SK-OV-3; [3]): 35 µM
GI50 (SK-MEL-28): 1.68 µM
LC50 (50% net cell kill) (SK-MEL-28): 7.13 µM
TGI (SK-MEL-28): 3.46 µM
growth at 10 µM (SNB-19): 76%
GI50 (UACC-257): 1.67 µM
TGI (UACC-257): 3.89 µM
CC50 (UACC-257; [3]): 9.03 µM
GI50 (NCI-H460): 2.03 µM
TGI (NCI-H460): 4.31 µM
CC50 (NCI-H460; [3]): 9.15 µM
growth at 10 µM (HOP-92 [2]): 69.8%
GI50 (U-251): 1.68 µM
TGI (U-251): 3.05 µM
CC50 (U-251; [3]): 5.52 µM
GI50 (Hs-578T): 6.17 µM
LC50 (Hs-578T): > 100 µM
TGI (Hs-578T): > 100 µM
